mABHD4 FP: inhibits mouse alpha/beta hydrolase domain 4. purified mABHD4, FP-Rh probe fluorescence polarization. inhibition, % at 8.92 µM. Q8VD66. AID 720543. 370,000 tested, 0.54% active;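 active means inhibition exceeding the mean over every tested compound plus 3 SD, cut at about 30% in these data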
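Test system: mouse ABHD4 enzyme, wild type. Reagent: FP-Rh fluorescent activity-based probe, added after compound pre-incubation. Timing: pre-incubation 45 min, probe exposure 60 min, at 25 °C. Technique: FP readout, ex 525 nm / em 598 nm. Benchmarks: high control S159A mutant with DMSO, low control median of compound wells.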
rCAG RNA binder: molecules binding r(CAG) RNA repeats; AID 651821; r(CAG) RNA repeat, TO-PRO-1 dye displacement fluorescence; 370,000 tested, 1.3% active; inhibition, % at 3 µM;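 active means inhibition above the plate cutoff, the mean of all test compounds on that plate plus 3 SD, cut at about 35% in these data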;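 further: higher means more dye released from RNA so lower well fluorescence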
LEDGF integ inh: blocks HIV-1 LEDGF/p75-dependent DNA integration; TR-FRET IN-LEDGF/p75 DNA integration, Eu/Cy5; inhibition, % at 3.7 µM; 370,000 tested, 0.64% active;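 active means inhibition above the screen-wide mean plus 3 SD, cut at about 13% in these data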;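 further: signal is the Cy5 over europium emission ratio at 671 and 618 nm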
DAGLB inhibitor: diacylglycerol lipase beta (human) inhibition. Q8NCG7. HEK293T DAGLB membrane lysate, EnzChek fluorogenic substrate. inhibition, % at 5.17 µM. 340,000 tested, 0.059% active; in the data active means inhibition above about 34%
HTRA1 inh: inhibitors of human serine peptidase HTRA1. AID 504803. inhibition, % at 5.96 µM. recombinant HTRA1, FP-rhodamine activity-based probe, fluorescence polarization. 340,000 tested, 0.5% active. Q92743; in the data active means inhibition above about 36%
Target sequence (Q92743 whole entry, looked up): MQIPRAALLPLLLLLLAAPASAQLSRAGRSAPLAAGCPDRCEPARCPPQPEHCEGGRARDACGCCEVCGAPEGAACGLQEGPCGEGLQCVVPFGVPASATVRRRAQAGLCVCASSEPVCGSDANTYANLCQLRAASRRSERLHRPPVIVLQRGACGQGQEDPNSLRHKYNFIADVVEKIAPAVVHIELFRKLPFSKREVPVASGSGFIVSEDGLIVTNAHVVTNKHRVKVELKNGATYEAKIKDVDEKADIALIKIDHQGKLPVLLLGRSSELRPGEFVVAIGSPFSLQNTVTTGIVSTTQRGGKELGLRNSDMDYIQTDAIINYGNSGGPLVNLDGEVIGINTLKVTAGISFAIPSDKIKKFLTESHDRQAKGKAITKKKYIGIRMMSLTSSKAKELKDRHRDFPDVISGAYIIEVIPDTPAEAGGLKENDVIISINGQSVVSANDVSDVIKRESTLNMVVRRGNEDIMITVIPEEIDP
PRMT1 inh: PRMT1 (human) inhibition, primary screen; Q99873; recombinant PRMT1, activity-based probe fluorescence polarization; inhibition, % at 2.79 µM; 370,000 tested, 1.3% active;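 active means inhibition above about 21% made by adding two undisclosed values, limit read from the data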
HTRA1 inh conf: HTRA1 (human) inhibition, confirmation; shares compounds with HTRA1 inh; recombinant HTRA1, FP-rhodamine activity-based probe, fluorescence polarization; inhibition, % at 5.96 µM; 1,600 tested, 66% active; AID 540248;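 active means mean inhibition over three repeats above a set limit taken from the earlier primary screen, cut at about 37% in these data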;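 further: inhibitors block probe binding so polarization drops and inhibition rises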
rCAG binder conf: r(CAG) RNA repeat binding, confirmation. shares compounds with rCAG RNA binder. TO-PRO-1 dye displacement fluorescence. inhibition, % at 3 µM. 4,300 tested, 70% active. AID 652065;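 active means inhibition above a per-plate cutoff, the mean inhibition of sample wells plus 3 SD, cut at about 35% in these data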;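 further: loss of TO-PRO-1 fluorescence as compound displaces dye from 1x1 AA loop RNA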
DNA CAG counter: disrupts DNA CAG TO-PRO-1 complex, flagging rCAG hits; 4,300 tested, 94% active; inhibition, % at 3 µM; shares compounds with rCAG RNA binder; d(CAG) DNA oligo TO-PRO-1 dye displacement, fluorescence;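 active means inhibition above its plate's cutoff, the mean test-well inhibition plus 3 SD, cut at about 4.8% in these data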;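 further: hits displace the dye from DNA and so lower well fluorescence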
DNA CAG DR: disrupts DNA CAG TO-PRO-1 complex in dose response | shares compounds with rCAG RNA binder | DNA CAG/GTC duplex TO-PRO-1 dye displacement fluorescence | IC50, µM | 250 tested, 20% active | AID 686960; in the data active means IC50 below about 10 µM
PRMT1 confirm: confirmation of human PRMT1 inhibitors; shares compounds with PRMT1 inh; recombinant His-PRMT1, activity-based probe fluorescence polarization; inhibition, % at 2.79 µM; 3,300 tested, 42% active;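 active means mean inhibition across replicates above the hit cutoff derived for the earlier primary screen, cut at about 22% in these data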
mABHD4 conf: confirmation of mouse ABHD4 inhibitors. purified mABHD4, FP-Rh probe fluorescence polarization. 1,800 tested, 55% active. inhibition, % at 8.92 µM. shares compounds with mABHD4 FP;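 active means mean inhibition across replicates above the hit cutoff set in the primary screen, cut at about 30% in these data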
IN multimer act: counter-screen for LEDGF/p75 integration inhibitors: HIV-1 integrase multimerization activators. 2,000 tested, 17% active. shares compounds with LEDGF integ inh. TR-FRET HIV-1 integrase multimerization, biochemical. activation, % at 7.7 µM; in the data active means activation above about 8.9%
TR-FRET interf: counter-screen for LEDGF/p75 integration inhibitors: TR-FRET optical interference. 2,000 tested, under 10 active. AID 1053135. TR-FRET optical interference counterscreen, HIV-1 IN multimerization. shares compounds with LEDGF integ inh. inhibition, % at 7.7 µM;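 active means inhibition above the mean over all tested compounds plus 3 SD, which no compound reached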
LEDGF integ conf: confirmation of HIV-1 LEDGF/p75-dependent integration inhibitors. shares compounds with LEDGF integ inh. TR-FRET LEDGF/p75-dependent HIV-1 integration, biochemical. inhibition, % at 3.7 µM. 2,000 tested, 36% active; in the data active means inhibition above about 14%
Hits are given with their value; i = inactive; nt = no result given. Most compounds without a hit are left out; they make up all but 3.2% or so of the library.

SMILES | mABHD4 FP | rCAG RNA binder | LEDGF integ inh | DAGLB inhibitor | HTRA1 inh | PRMT1 inh | HTRA1 inh conf | mABHD4 conf | IN multimer act | TR-FRET interf | LEDGF integ conf | others
Cc1c(C)c2ccc(OC(C)C(=O)N[C@@H](Cc3c[nH]c4ccccc34)C(=O)O)c(C)c2oc1=O (stereo partly specified) | i | i | i | i | i | i | nt | nt | nt | nt | nt
O=C(O)/C(=C\c1cccc(F)c1)c1ccc(S(=O)(=O)N2CCCCC2)s1 | i | i | i | i | i | i | nt | nt | nt | nt | nt
CCOc1cc2c3c(c1)C1(OCCO1)C(=O)N3C(C)(C)CC2C (stereo unspecified) | i | i | i | i | i | i | nt | nt | nt | nt | nt
CN(C)c1ccc(N/C=C/C(=O)c2ccco2)cc1 | 44 | i | 38 | i | 47 | 21 | i | i | 11 | i | i
Oc1ccc(/C=N/N(c2ccccc2)c2ccccc2)c(O)c1O | 39 | 43 | 26 | i | 68 | i | 79 | 30 | i | i | 16 | rCAG binder conf=52;DNA CAG counter=28
C=CC[C@@H](CC(=O)N[C@@H](CO)Cc1ccccc1)C(=O)N[C@@H](COC(=O)[C@@H](CC=C)Cc1ccc(F)cc1)Cc1c[nH]c2ccccc12 | i | i | i | i | i | i | nt | nt | nt | nt | nt
Cc1c(Br)c(O)c(Br)c2sc(=O)oc12 | 67 | 92 | 55 | i | 47 | 80 | i | 66 | i | i | 14 | rCAG binder conf=42;DNA CAG counter=21;DNA CAG DR=i
O=C(CSc1nc2ccccc2c(=O)n1-c1ccccc1F)Nc1ccc2c(c1)CCC2 | i | i | i | i | i | i | nt | nt | nt | nt | nt
CCOC(=O)c1c(N)sc(=S)c2c1CCC2 | 41.6 | 35.5 | 34.4 | i | 38.3 | 27.3 | i | i | i | i | 32.1 | rCAG binder conf=53.7;DNA CAG counter=23.5;DNA CAG DR=i;PRMT1 confirm=i
COc1cc(/C=N/NC(=O)c2cccc([N+](=O)[O-])c2)ccc1OC(=O)c1ccco1 | i | i | i | i | i | i | nt | nt | nt | nt | nt
COC(=O)c1c(NC(=O)COC(=O)c2ccccc2O)sc2c1CCCCC2 | i | i | i | i | i | i | nt | nt | nt | nt | nt
CCCC(=O)NC(c1ccc(OC)c(OC)c1)c1cc(Cl)c2cccnc2c1O (stereo unspecified) | i | i | i | i | 46 | i | 66 | nt | nt | nt | nt
COc1cc(C(=S)N2CCN(c3ccccc3Cl)CC2)cc(O)c1O | i | i | i | i | 51 | i | 84 | nt | nt | nt | nt
Oc1cccc(/C=N/NC(=S)Nc2cccnc2)c1O | 31 | i | 33 | i | 42 | i | i | i | 21 | i | 30
COc1ccc(C(=O)CSc2nnc(-c3ccco3)c(-c3ccco3)n2)cc1 | i | 51 | 15 | i | 37 | 27 | i | nt | 13 | i | 41 | rCAG binder conf=49;DNA CAG counter=22;PRMT1 confirm=74
NC(=S)NN=Cc1nccc2c(C(F)(F)C(F)(F)C(F)(F)F)cccc12 | i | i | i | i | 68 | i | 64 | nt | nt | nt | nt
CCOc1cc(CNc2ccc(N3CCCCC3)cc2)cc(Br)c1OCC(=O)NC(C)(C)C | i | i | 14.9 | i | 45.2 | i | i | nt | i | i | i
CCOC(=O)C1=C(Cc2ccc(OC)cc2)C(=O)c2ccccc2C1=O | nt | nt | nt | i | i | nt | nt | nt | nt | nt | nt
Cc1ccccc1NC(=O)c1c(C)[nH]c(=S)c(C#N)c1-c1ccc(Cl)cc1 | i | i | i | nt | nt | i | nt | nt | nt | nt | nt
O=C(CCCN1C(=O)S/C(=C\C=C\c2ccccc2)C1=O)Nc1ccc(O)cc1 | i | i | i | i | i | i | nt | nt | nt | nt | nt
O=S(=O)(O)c1ccc(O)c2cc(Nc3ccccc3)ccc12 | 78 | 97 | 87 | i | 67 | 43 | 44 | nt | 66 | i | 77
O=[N+]([O-])c1ccc(N/N=C/c2ccc(O)c(O)c2O)c(S(=O)(=O)N2CCOCC2)c1 | 37 | 69 | 50 | i | 74 | 35 | 74 | 58 | i | i | 36 | rCAG binder conf=84;DNA CAG counter=52;PRMT1 confirm=56
O=C1/C(=C\c2ccc(O)c(O)c2)C(c2ccccc2)=NN1c1ccccc1 | i | 73.6 | 19.5 | i | 58.0 | i | 97.1 | nt | 23.5 | i | 28.6 | rCAG binder conf=80.7;DNA CAG counter=43.8
Cc1ccc(-c2cc(C(=O)N/N=C/c3c(C)nn(C)c3C)c3ccccc3n2)cc1C | i | i | i | i | i | i | nt | nt | nt | nt | nt
O=c1cc(-c2ccc(O)c(O)c2)oc2c1ccc1ccccc12 | 34 | 57 | 51 | i | 66 | i | 74 | 31 | i | i | 68 | rCAG binder conf=61;DNA CAG counter=28
SMILES | mABHD4 FP | rCAG RNA binder | LEDGF integ inh | DAGLB inhibitor | HTRA1 inh | PRMT1 inh | HTRA1 inh conf | mABHD4 conf | IN multimer act | TR-FRET interf | LEDGF integ conf | others
Cc1cccc(N=NC(=S)NNc2cccc(C)c2)c1 | 32.3 | i | i | i | 36.3 | i | 45.2 | 57.8 | nt | nt | nt
Cc1nc2ccccc2c(=O)n1/N=C/c1ccc(O)c(O)c1O | 44.3 | 44.3 | 60.6 | i | 49.0 | i | 55.5 | i | 18.5 | i | 80.4 | rCAG binder conf=50.7;DNA CAG counter=18.9
O=C(CSc1n[nH]c(-c2ccncc2)n1)c1ccccc1 | i | i | i | i | i | i | nt | nt | nt | nt | nt
COCCN=c1scc(-c2ccco2)n1/N=C/c1ccc(O)c(O)c1O | 60 | 48 | 45 | i | 68 | 40 | 78 | 62 | 16 | i | 53 | rCAG binder conf=60;DNA CAG counter=30
COc1ccc(C(NC(C)=O)c2cc(Cl)c3cccnc3c2O)cc1 (stereo unspecified) | i | i | i | i | 70 | i | 80 | nt | nt | nt | nt
O=C(NC(c1ccc(Cl)cc1)c1cc(Cl)c2cccnc2c1O)c1cccnc1 (stereo unspecified) | i | i | i | i | 60 | i | 52 | nt | nt | nt | nt
O=C(CSc1nnc(-c2ccc(Cl)cc2)n1-c1ccccc1)Nc1ccc(Oc2ccccc2)cc1 | i | i | i | nt | nt | i | nt | nt | nt | nt | nt
Cc1noc(NS(=O)(=O)c2ccc(NC(=O)c3ccc(F)cc3)cc2)c1C | i | i | i | i | i | i | nt | nt | nt | nt | nt
CCCOC(=O)Nc1nc2ccccc2o1 | i | i | i | i | i | i | nt | nt | nt | nt | nt
